In ChEMBL document CHEMBL1649090, “Discovery of (7R)-14-cyclohexyl-7-{[2-(dimethylamino)ethyl](methyl) amino}-7,8-dihydro-6H-indolo[1,2-e][1,5]benzoxazocine-11-carboxylic acid (MK-3281), a potent and orally bioavailable finger-loop inhibitor of the hepatitis C virus NS5B polymerase” (J Med Chem, 2011):

Key:
Hepatitis C virus [1] = test: Ratio of EC50 for HCV1b to EC50 for HCV1b in presence of 50% normal human serum; assay type: functional, Hepacivirus hominis, genotype 1b
Hepatitis C virus [2] = test: Antiviral activity against HCV1b infected in human Huh-7 cells assessed as inhibition of viral RNA replication after 96 hrs by ELISA assay in presence of 50% normal human serum; assay type: functional, organism-based, Hepacivirus hominis; conditions: genotype 1b, Huh-7, 96 h
[3] = Fraction unbound in human plasma; assay type: ADME, cell-free
Hepatitis C virus [4] = test: Antiviral activity against HCV1b infected in human Huh-7 cells assessed as inhibition of viral RNA replication after 96 hrs by ELISA assay in presence of 10% fetal calf serum; assay type: functional, organism-based, Hepacivirus hominis; conditions: genotype 1b, Huh-7, 96 h
Hepatitis C virus [5] = test: Inhibition of HCV1b NS5B delta21 polymerase after 1 hr; assay type: single protein, Hepatitis C virus subtype 1b
In short: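 Enzyme inhibition IC50 measured on genotype 1b HCV NS5B polymerase truncated by 21 C-terminal residues (ΔC21).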

[6] = Intrinsic clearance in human liver microsomes assessed per mg of protein; assay type: ADME, Microsome
[7] = Cmax in Sprague-Dawley rat at 3 mg/kg, po; assay type: ADME, organism-based; set-up: dose 3 mg/kg, route oral; conditions: in vivo
In short: (§1)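 Sprague-Dawley rats (n = 3) received the compound as its TFA salt in DMSO/PEG400/water 20%/60%/20%, as a single iv dose of 3 mg/kg or a single oral dose of 3 mg/kg. Liver tissue and plasma concentrations were measured 6 h after the oral dose.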

[8] = Half life in Sprague-Dawley rat at 3 mg/kg, iv; assay type: ADME, organism-based; set-up: dose 3 mg/kg, route intravenous; conditions: in vivo; in short: as §1
[9] = AUC in Sprague-Dawley rat at 3 mg/kg, po; assay type: ADME, organism-based; set-up: dose 3 mg/kg, route oral; conditions: plasma
In short: (§2)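 Single-dose rat PK with the compound given as its TFA salt to Sprague-Dawley rats (n = 3) in DMSO/PEG400/water 20%/60%/20%. Dosing was 3 mg/kg iv and 3 mg/kg po.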

[10] = Volume of distribution in Sprague-Dawley rat at 3 mg/kg, iv; assay type: ADME, organism-based; set-up: dose 3 mg/kg, route intravenous; conditions: in vivo
In short: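 Sprague-Dawley rats (n = 3) received a single 3 mg/kg iv dose, given as the TFA salt, in DMSO/PEG400/water 20%/60%/20%. Plasma clearance, half-life and volume of distribution were derived.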

[11] = Intrinsic clearance in rat liver microsomes assessed per mg of protein; assay type: ADME, Microsome
[12] = Drug level in Sprague-Dawley rat liver at 3 mg/kg, po after 6 hrs; assay type: ADME, organism-based; set-up: dose 3 mg/kg, route oral; conditions: read-out: Drug uptake; in short: as §1
[13] = Intrinsic clearance in dog liver microsomes assessed per mg of protein; assay type: ADME, Canis lupus familiaris, Microsome
[14] = Clearance in Sprague-Dawley rat at 3 mg/kg, iv; assay type: ADME, organism-based; set-up: dose 3 mg/kg, route intravenous; conditions: in vivo; in short: as §1
[15] = Ratio of drug level in liver to plasma in Sprague-Dawley rat liver at 3 mg/kg, po after 6 hrs; assay type: ADME, organism-based; set-up: dose 3 mg/kg, route oral; in short: as §1
[16] = Oral bioavailability in Sprague-Dawley rat at 3 mg/kg; assay type: ADME, organism-based; conditions: in vivo; in short: as §2

SMILES | Ratio EC50 (Hepatitis C virus [1]) | EC50 (Hepatitis C virus [2]) [nM] | EC50 (Hepatitis C virus [4]) [nM] | IC50 (Hepatitis C virus [5]) [nM] | also measured
CN1CCN(CCN(C)C2COc3ccccc3-c3c(C4CCCCC4)c4ccc(C(=O)O)cc4n3C2)CC1 (racemic) | 9 | 581 | 66 | 8 | fraction unbound [3]: 0.011
CN(CCN1CCCC1)C1COc2ccccc2-c2c(C3CCCCC3)c3ccc(C(=O)O)cc3n2C1 (racemic) | – | 335 | 99 | 11 | –
CN(C)CCN1CC2(COc3ccccc3-c3c(C4CCCCC4)c4ccc(C(=O)O)cc4n3C2)C1 | – | 454 | 80 | 4 | –
O=C(O)c1ccc2c(C3CCCCC3)c3n(c2c1)CCCc1ccccc1-3 | – | – | 10400 | 35 | –
CN(C)CCN(C)C1COc2ccccc2-c2c(C3CCCCC3)c3ccc(C(=O)O)cc3n2C1 (racemic) | – | 313 | 73 | 15 | fraction unbound [3]: 0.027
CCN(CCN(C)C)C1COc2ccccc2-c2c(C3CCCCC3)c3ccc(C(=O)O)cc3n2C1 (racemic) | 7 | 1030 | 153 | 11 | –
CC(C)N(CCN(C)C)C1COc2ccccc2-c2c(C3CCCCC3)c3ccc(C(=O)O)cc3n2C1 (racemic) | 7 | 1200 | 138 | 34 | –
CN(C)CC(=O)N(C)C1COc2ccccc2-c2c(C3CCCCC3)c3ccc(C(=O)O)cc3n2C1 (stereo not drawn) | 10 | 743 | 73 | 31 | fraction unbound [3]: 0.005
CC(C)N1CC[C@H](N2CCn3c(c(C4CCCCC4)c4sc(C(=O)O)cc43)-c3ccccc3C2)C1 | – | – | 150 | 19 | –
CNCCN(C)C1COc2ccccc2-c2c(C3CCCCC3)c3ccc(C(=O)O)cc3n2C1 (racemic) | – | 550 | 83 | 9 | –
CN(C)CCO[C@@H]1COc2ccccc2-c2c(C3CCCCC3)c3ccc(C(=O)O)cc3n2C1 | 6 | 493 | 78 | 19 | –
CN(C)CCN1CCn2c(c(C3CCCCC3)c3ccc(C(=O)O)cc32)-c2ccccc2C1 | – | – | – | 27 | microsomal CLint [6]: 5 µL/min/mg; Cmax [7]: 200 nM; half-life [8]: 96 min; AUC [9]: 0.7 µM·h; Vd [10]: 5.1 L/kg; microsomal CLint [11]: 100 µL/min/mg; concentration at 6 h [12]: 640 nM; microsomal CLint [13]: 26 µL/min/mg; clearance [14]: 61 mL/min/kg
CN(C)CCN(C)[C@@H]1COc2ccccc2-c2c(C3CCCCC3)c3ccc(C(=O)O)cc3n2C1 | 3 | 1680 | 338 | 35 | –
CCN(CC)C1CCN(C(=O)Cn2c(-c3ccc(Cl)cc3)c(C3CCCCC3)c3ccc(C(=O)O)cc32)CC1 | – | – | – | 48 | Kp at 6 h [15]: 16
CN(C)C1COc2ccccc2-c2c(C3CCCCC3)c3ccc(C(=O)O)cc3n2C1 (racemic) | 4 | 2110 | 570 | 32 | –
CN1CCN(C2COc3ccccc3-c3c(C4CCCCC4)c4ccc(C(=O)O)cc4n3C2)CC1 (racemic) | – | 361 | 120 | 10 | –
CNC1COc2ccccc2-c2c(C3CCCCC3)c3ccc(C(=O)O)cc3n2C1 (racemic) | – | 4980 | 1030 | 51 | –
NCCNC1COc2ccccc2-c2c(C3CCCCC3)c3ccc(C(=O)O)cc3n2C1 (racemic) | 4 | 1700 | 591 | 12 | –
COc1ccc2c(c1)[C@H]1[C@@H](CCN1CCN(C)C)Cn1c-2c(C2CCCCC2)c2ccc(C(=O)O)cc21 | – | – | 29 | 4 | –
CN(C)CC(=O)NC1COc2ccccc2-c2c(C3CCCCC3)c3ccc(C(=O)O)cc3n2C1 (racemic) | – | 1430 | 170 | 47 | –
CC(C)N1CC2(COc3ccccc3-c3c(C4CCCCC4)c4ccc(C(=O)O)cc4n3C2)C1 | – | 590 | 338 | 30 | –
CN(C)CCNC1COc2ccccc2-c2c(C3CCCCC3)c3ccc(C(=O)O)cc3n2C1 (racemic) | 4 | 856 | 173 | 32 | microsomal CLint [6]: 5 µL/min/mg; Cmax [7]: 300 nM; half-life [8]: 180 min; Kp at 6 h [15]: 21; AUC [9]: 0.9 µM·h; Vd [10]: 3.2 L/kg; microsomal CLint [11]: 7 µL/min/mg; concentration at 6 h [12]: 1300 nM; microsomal CLint [13]: 7 µL/min/mg; clearance [14]: 21 mL/min/kg; bioavailability [16]: 20%
CN(C)CCCNC1COc2ccccc2-c2c(C3CCCCC3)c3ccc(C(=O)O)cc3n2C1 (racemic) | 4 | 1370 | 258 | 17 | –
CN(C)CCO[C@H]1COc2ccccc2-c2c(C3CCCCC3)c3ccc(C(=O)O)cc3n2C1 | – | 1410 | 432 | 72 | –
CN(CCN1CCOCC1)C1COc2ccccc2-c2c(C3CCCCC3)c3ccc(C(=O)O)cc3n2C1 (racemic) | – | 312 | 90 | 10 | –
CN(C)C(=O)CNC1COc2ccccc2-c2c(C3CCCCC3)c3ccc(C(=O)O)cc3n2C1 (racemic) | – | > 5000 | 766 | 51 | –
CN1CCC(NC2COc3ccccc3-c3c(C4CCCCC4)c4ccc(C(=O)O)cc4n3C2)CC1 (racemic) | 4 | 1130 | 224 | 21 | –
COCCNC1COc2ccccc2-c2c(C3CCCCC3)c3ccc(C(=O)O)cc3n2C1 (racemic) | – | – | 2480 | 63 | –
O=C(O)c1ccc2c(C3CCCCC3)c3n(c2c1)CCCOc1ccccc1-3 | – | – | 2740 | 42 | –
